mIAP act: increases mouse intestinal alkaline phosphatase activity | muIAP, CDP-Star luminescence, 30 min; hits give high values; 1 = vehicle-only enzyme signal, 0 = enzyme-free wells | activation factor at 10 µM | hit rate 0.24% among 330,000 | AID 2805;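 active means activation factor of at least 2 at 20 µM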
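System: mouse IAP enzyme. Reagent: CDP-Star chemiluminescent phosphatase substrate. Benchmarks: DMSO wells, no-enzyme wells. Times: 30 min enzyme-substrate-compound incubation at room temperature. Detection: luminescence from enzymatic CDP-Star hydrolysis. Doses: test compounds delivered from DMSO solution.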
hIAP block: human IAP inhibition. inhibition, % at 10 µM. hit rate 0.12% among 330,000. P09923. purified IAP, CDP-Star luminescence, 30 min. AID 2544;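 active means inhibition reaching a set limit with compound at 10 µM in the primary screen, cut at about 35% in these data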
Target sequence (P09923 whole entry, looked up): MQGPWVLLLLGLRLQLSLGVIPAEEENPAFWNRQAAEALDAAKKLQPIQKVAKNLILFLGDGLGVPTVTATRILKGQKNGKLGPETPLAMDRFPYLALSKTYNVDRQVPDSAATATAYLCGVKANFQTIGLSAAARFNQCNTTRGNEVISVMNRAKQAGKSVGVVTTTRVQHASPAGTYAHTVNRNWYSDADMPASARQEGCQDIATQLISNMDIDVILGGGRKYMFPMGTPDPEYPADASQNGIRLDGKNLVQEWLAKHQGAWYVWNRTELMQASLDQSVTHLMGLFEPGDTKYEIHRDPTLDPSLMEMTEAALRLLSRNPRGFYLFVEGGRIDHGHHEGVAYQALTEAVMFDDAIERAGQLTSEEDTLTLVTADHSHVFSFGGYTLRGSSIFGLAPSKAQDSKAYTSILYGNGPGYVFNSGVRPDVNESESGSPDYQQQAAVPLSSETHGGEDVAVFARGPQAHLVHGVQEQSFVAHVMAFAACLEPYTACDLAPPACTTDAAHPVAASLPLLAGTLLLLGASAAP
mIAP block: blocks mouse intestinal alkaline phosphatase. AID 2806. hit rate 0.2% among 330,000. purified mouse IAP, CDP-Star luminescence, 30 min. inhibition, % at 10 µM;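 active means inhibition of at least 40% at 10 µM in the primary screen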
bIAP inh: intestinal alkaline phosphatase (bovine) inhibition. purified bovine IAP, CDP-star luminescence, 30 min. inhibition, % at 20 µM. 190,000 tested, under 10 active. AID 1019;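 active means over 50% inhibition of intestinal alkaline phosphatase at 20 µM in the single-dose screen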
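Incubation: 30 min reaction at room temperature / Material: purified bovine intestinal alkaline phosphatase (IAP) enzyme / Input: enzyme at 1/65,000,000 dilution / Dosing: 20 µM single dose / Signal: CDP-star luminescence signal / Reagent: CDP-star chemiluminescent phosphatase substrate, 30 µM final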
bIAP activator: intestinal alkaline phosphatase (bovine) activation. purified bovine IAP, CDP-star luminescence, 30 min; hits give high values; fold of DMSO-control signal, blank-subtracted. AID 1016. activation factor at 20 µM. hit rate 0.17% among 200,000;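 active means activation factor of 2 or more at 20 µM, a signal rise over negative controls twice the positive control's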
hIAP activ: human IAP activation; purified human IAP, CDP-Star luminescence, 30 min; hits give high values; 1 = vehicle-only enzyme, 0 = enzyme-free background; P09923; activation factor at 10 µM; hit rate 0.16% among 330,000;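 active means activation factor of the enzyme at least 2-fold when tested at 20 µM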
mIAP inh conf: mouse IAP inhibition confirmation | shares compounds with mIAP block | inhibition, % at 10 µM | AID 434971 | purified mouse IAP, CDP-Star luminescence, 30 min | hit rate 4.7% among 11,000;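 active means inhibition of at least 40% at 10 µM in either of the two replicates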
Large screens that a line does not name were inactive (follow-up assays come after a bar, where shown). Only some compounds are listed: those with a hit (about 0.79% of all), similar ones and a draw of the others.

CCCCN1C(=O)/C(=C/C=C2\N(C)c3ccccc3C2(C)C)SC1=S	mIAP block 51 (no result: bIAP inh) | mIAP inh conf 43
COc1ccc(-c2nc(-c3ccccn3)no2)cc1	none
CNC[C@@H]1Oc2c(NC(=O)Nc3ccccc3)cccc2C(=O)N([C@@H](C)CO)C[C@H]1C	none (no result: bIAP inh, bIAP activator)
CNC(=O)COC(=O)C1CCN(S(=O)(=O)c2ccc3c(c2)OCCO3)CC1	none (no result: bIAP inh, bIAP activator)
NS(=O)(=O)c1ccc(CCNc2ccccc2[N+](=O)[O-])cc1	none (no result: bIAP inh, bIAP activator)
COc1ccccc1NS(=O)(=O)c1cccc(NC(=O)Nc2ccc(Cl)cc2)c1	mIAP act 2.1 | mIAP inh conf inactive
Oc1ccc(-c2cn3c(n2)SCC3)cc1O	mIAP block 61 | mIAP inh conf 92
CC(C)(C)c1ccc(C(=O)NCCCNC(=O)c2ccccn2)cc1	none (no result: bIAP inh, bIAP activator)
CC(=O)c1sc(C(=O)O)c(-c2ccco2)c1-c1ccco1	mIAP block 55 (no result: bIAP inh, bIAP activator) | mIAP inh conf 64
Cc1cc(C)cc(NC(=O)Nc2ccc(-n3ccc(C(F)(F)F)n3)cc2)c1	mIAP act 3.9 (no result: bIAP inh, bIAP activator) | mIAP inh conf inactive
CC(=O)c1ccc(N2CCN(S(=O)(=O)c3cc4c(cc3C)NC(=O)CO4)CC2)cc1	none (no result: bIAP inh, bIAP activator)
Oc1ccc(-c2nccc(-c3ccccn3)n2)cc1	none (no result: bIAP inh, bIAP activator)
COc1cccc2cc(C(=O)N(Cc3cccs3)CC3CCCO3)c(=O)oc12 (stereo unspecified)	none
Cc1ccc(C(=O)NNC(=S)NC(=O)c2ccccc2)cc1	none (no result: bIAP inh, bIAP activator)
C=CCSC1=N/C(=C\C=C\c2ccco2)C(=O)S1	mIAP block 53 | mIAP inh conf 65
Cc1cc(Cl)ccc1NC(=O)C(=O)N/N=C/c1ccc2c(c1)OCO2	none (no result: bIAP inh, bIAP activator)
CCOC(=O)CN1C(=O)/C(=C2\SC(=S)N(NC(=O)c3cccnc3)C2=O)c2ccccc21	mIAP block 52 (no result: bIAP inh, bIAP activator) | mIAP inh conf 53
O=C(CNC(=O)c1ccc(Br)cc1)NCc1cccnc1	none (no result: bIAP inh, bIAP activator)
Cc1ccc(NC(=O)CCNS(=O)(=O)c2ccc3[nH]c(=O)oc3c2)c(Cl)c1	mIAP block 59 (no result: bIAP inh, bIAP activator) | mIAP inh conf 62
O=C(NCc1ccc2c(c1)OCO2)c1cc2c(s1)CSC2	mIAP block 45 | mIAP inh conf 59
O=C(COC(=O)COc1ccccc1)Nc1ncc([N+](=O)[O-])s1	mIAP block 63 (no result: bIAP inh, bIAP activator) | mIAP inh conf 69
O=C(O)CCN1C(=O)/C(=C/c2ccc(-c3nc4ccccc4s3)o2)SC1=S	none
CN(CC(=O)Nc1cccc(Cl)c1)S(=O)(=O)c1ccc2[nH]c(=O)oc2c1	mIAP block 58 (no result: bIAP inh, bIAP activator) | mIAP inh conf 74
O=C(Nc1ccc(F)c(Cl)c1)C1CC(=O)n2c(nc3ccccc32)N1 (stereo unspecified)	mIAP act 2.8 | mIAP inh conf inactive
CCC(=O)Nc1sc2c(c1C#N)CCC2	none
CC(Oc1ccc(Br)cc1)C(=O)Nc1ccc(N2CCOCC2)cc1N1CCOCC1 (stereo unspecified)	none (no result: bIAP inh, bIAP activator)
COc1ccccc1[C@H]1C(c2ccc(F)cc2)=NN(c2ccccc2)[C@@H]1CO	none (no result: hIAP block, bIAP inh, bIAP activator, hIAP activ)
COc1ccc(OC)c(NC(=O)Nc2nnc(N3CCCCC3C)s2)c1 (stereo unspecified)	none (no result: bIAP inh, bIAP activator)
CCCCNC(=O)NNC(=O)c1ccco1	none
CCc1ccc(NC(=O)CN(C)S(=O)(=O)c2ccc3[nH]c(=O)oc3c2)cc1	mIAP block 50 (no result: bIAP inh, bIAP activator) | mIAP inh conf 61
CCCCOCCCNC(=S)Nc1ccc(S(=O)(=O)N2CCOCC2)cc1	none (no result: bIAP inh, bIAP activator)
CCCCOc1[nH]c2nc(-c3ccco3)n(Cc3ccco3)c(=N)c2c1C#N	mIAP block 63 | mIAP inh conf 68
Cc1ccc(NC(=S)NC2CCSc3ccccc32)cc1C (stereo unspecified)	mIAP act 4.7 (no result: bIAP inh, bIAP activator) | mIAP inh conf inactive
O=C(CCO)c1ccc(O)cc1	mIAP block 46 | mIAP inh conf 47
CCc1ccc(C2C(C#N)=C(N)SC(N)=C2C#N)s1	none
Oc1cc(O)c2c(c1)O[C@H](c1ccc(O)c(O)c1)[C@@H](O)C2	mIAP block 78 (no result: bIAP inh, bIAP activator) | mIAP inh conf 78
N#CCC(=O)N/N=C/c1c(-c2ccccc2)n(-c2ccccc2)c2ccccc12	none (no result: bIAP inh, bIAP activator)
S=c1[nH]nc(-c2cc(-c3ccco3)[nH]n2)n1-c1ccccc1Cl	mIAP block 57 | mIAP inh conf 74
N=C1S/C(=C\c2ccco2)C(=O)N1c1nccs1	mIAP block 60 | mIAP inh conf 65
COc1ccc(NC(=S)NCc2ccc3c(c2)OCO3)cc1	none
Cc1nn(C)cc1/C=N/NC(=O)CSc1ccccn1	none (no result: bIAP inh, bIAP activator)
C#CCOCCOCCOCCNc1nc(N2CCN(C(=O)CCCCCCCCCCNC(=O)Cn3cc(CCCCCN)nn3)CC2)nc(N2CCN(C(=O)CCCCCCCCCCNC(=O)[C@H]([C@@H](C)CC)n3cc(CCCCCN)nn3)CC2)n1	mIAP act 4.1 (no result: bIAP inh, bIAP activator) | mIAP inh conf inactive
Cc1cc(/C=C2\SC(=S)NC2=O)c(C)n1-c1cccc(O)c1	mIAP block 76 (no result: bIAP inh, bIAP activator) | mIAP inh conf 75
Cc1cc(C)n(-c2nc(NCCC(C)C)c3c4c(sc3n2)COC(C)(C)C4)n1	bIAP activator 2.4 (no result: mIAP act, hIAP block, mIAP block, hIAP activ)
CC(C)N(C(=S)Nc1cccc(S(=O)(=O)N(C)C)c1)c1ccccc1	none (no result: bIAP inh, bIAP activator)
COc1cc([N+](=O)[O-])ccc1NC(=O)NCC1CCN(Cc2ccc(Cl)cc2)CC1	none (no result: bIAP inh, bIAP activator)
CC1(C(=O)NNC(=O)c2ccc(=O)oc2)CC1Br (stereo unspecified)	mIAP block 77 (no result: bIAP inh, bIAP activator) | mIAP inh conf 71
CSc1ccc(C(=O)C2CCCN(C(=O)CCc3cnn(C)c3)C2)cc1 (stereo unspecified)	none (no result: bIAP inh, bIAP activator)

Source: PubChem BioAssay (Sanford-Burnham Center for Chemical Genomics)
